Experimental data reported in ChEMBL document CHEMBL1136765, “1,3-dioxolane-based ligands as a novel class of alpha1-adrenoceptor antagonists” (J Med Chem, 2003).

What was measured:
[1] = target: T1, Alpha-1B adrenergic receptor (Rattus norvegicus) (UniProt P15823); test: Inhibition of (-)-phenylephrine-induced contraction of rat spleen (Alpha-1B adrenergic receptor ); type: functional, tissue-based
T1 sequence (whole entry): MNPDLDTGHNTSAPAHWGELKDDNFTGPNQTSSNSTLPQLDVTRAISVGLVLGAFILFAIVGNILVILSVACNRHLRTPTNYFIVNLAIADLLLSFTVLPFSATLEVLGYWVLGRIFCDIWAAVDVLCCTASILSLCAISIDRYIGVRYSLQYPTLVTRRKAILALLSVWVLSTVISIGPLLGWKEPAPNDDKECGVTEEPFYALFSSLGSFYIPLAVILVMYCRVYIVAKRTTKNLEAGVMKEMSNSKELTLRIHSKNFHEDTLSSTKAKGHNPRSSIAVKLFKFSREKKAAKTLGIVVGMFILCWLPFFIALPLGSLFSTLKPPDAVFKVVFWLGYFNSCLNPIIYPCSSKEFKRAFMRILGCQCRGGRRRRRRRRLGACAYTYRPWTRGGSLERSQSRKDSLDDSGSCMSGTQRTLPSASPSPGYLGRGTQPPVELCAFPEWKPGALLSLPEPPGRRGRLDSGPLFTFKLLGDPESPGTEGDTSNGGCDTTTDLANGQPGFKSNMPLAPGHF
In short: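 Rat spleen strips in buffer containing 4 µM propranolol to block β-adrenoceptors, 1 g resting tension, 2 h equilibration. Isometric cumulative phenylephrine curves at 30 min intervals; first discarded, second control.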

[2] = target: Alpha adrenergic receptor 1A and 1B (Rattus norvegicus) (UniProt P15823+P43140); test: Selectivity given as ratio of pKb value against alpha1A receptor to pKb value against alpha-1B receptor in rat; type: functional
[3] = Selectivity given as ratio of pKb value against Alpha-1D receptor to pKb value against Alpha-1B receptor in rat; type: functional
[4] = target: T2, Alpha-1A adrenergic receptor (Rattus norvegicus) (UniProt P43140); test: Antagonistic activity against (-)-noradrenaline-induced contraction of rat prostatic vas deferens (Alpha-1A adrenergic receptor); type: functional, tissue-based
T2 sequence (whole entry): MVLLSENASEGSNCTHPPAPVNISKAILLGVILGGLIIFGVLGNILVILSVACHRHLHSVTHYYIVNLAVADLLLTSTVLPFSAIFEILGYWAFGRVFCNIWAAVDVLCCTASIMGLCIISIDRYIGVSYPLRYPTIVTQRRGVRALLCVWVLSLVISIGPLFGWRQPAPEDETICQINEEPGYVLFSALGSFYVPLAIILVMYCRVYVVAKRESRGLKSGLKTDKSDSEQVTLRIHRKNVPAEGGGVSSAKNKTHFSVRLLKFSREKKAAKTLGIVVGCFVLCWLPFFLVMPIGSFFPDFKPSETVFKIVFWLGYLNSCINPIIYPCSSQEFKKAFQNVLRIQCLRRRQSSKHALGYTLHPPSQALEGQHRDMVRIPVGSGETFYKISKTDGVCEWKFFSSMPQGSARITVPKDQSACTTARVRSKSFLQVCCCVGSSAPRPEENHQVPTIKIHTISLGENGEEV
In short: (§1)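 Rat prostatic vas deferens portion equilibrated 60 min, washed every 15 min, primed twice with 10 µM noradrenaline, re-equilibrated 60 min; control noradrenaline concentration-response curve, then antagonist 30 min before repeat curve.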

[5] = target: T3, Alpha-1D adrenergic receptor (Rattus norvegicus) (UniProt P23944); test: Inhibition of (-)-noradrenaline-induced contraction of rat thoracic aorta (Alpha-1D adrenergic receptor); type: functional, tissue-based
T3 sequence (whole entry): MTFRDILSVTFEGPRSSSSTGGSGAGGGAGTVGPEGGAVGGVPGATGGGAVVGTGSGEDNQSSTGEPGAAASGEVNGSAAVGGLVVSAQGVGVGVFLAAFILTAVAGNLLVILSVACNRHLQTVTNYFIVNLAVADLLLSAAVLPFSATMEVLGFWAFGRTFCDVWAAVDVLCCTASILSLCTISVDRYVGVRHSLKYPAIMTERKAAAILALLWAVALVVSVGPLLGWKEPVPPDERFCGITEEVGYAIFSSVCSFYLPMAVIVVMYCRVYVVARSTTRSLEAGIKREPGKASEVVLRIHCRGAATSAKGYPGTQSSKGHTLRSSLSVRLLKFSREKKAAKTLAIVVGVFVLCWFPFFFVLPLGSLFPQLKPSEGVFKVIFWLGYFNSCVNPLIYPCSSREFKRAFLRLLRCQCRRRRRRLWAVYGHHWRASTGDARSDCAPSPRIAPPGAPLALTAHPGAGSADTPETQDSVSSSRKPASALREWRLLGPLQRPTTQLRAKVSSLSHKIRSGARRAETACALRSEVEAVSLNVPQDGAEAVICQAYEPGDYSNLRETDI
In short: (§2)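 Endothelium-denuded rat thoracic aorta strips (denudation confirmed by no 100 µM acetylcholine relaxation after 1 µM noradrenaline) in Tyrode, 1 g tension, ≥2 h equilibration. Cumulative (-)-noradrenaline curves at 1 h intervals; third as control, antagonist 30 min before fourth.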

[6] = target: Alpha adrenergic receptor 1A and 1D (Rattus norvegicus) (UniProt P23944+P43140); test: Selectivity given as ratio of pKb value against Alpha-1D receptor to pKb value against alpha1A receptor in rat; type: functional
[7] = target: T4, Alpha-1A adrenergic receptor (Rattus norvegicus, UniProt P43140); test: Antagonistic activity against (-)-noradrenaline-induced contraction of rat prostatic vas deferens (Alpha-1A adrenergic receptor ); type: functional, tissue-based; settings: read-out: pA2 (converted)
T4 sequence (P43140 whole entry): T2 sequence (whole entry)
In short: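 Rat prostatic vas deferens segments equilibrated 60 min, washed every 15 min, primed twice with 10 µM noradrenaline, then re-equilibrated 60 min. Basal noradrenaline concentration-response curve, then repeat after 30 min antagonist equilibration.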

[8] = target: T5, Alpha-1D adrenergic receptor (Rattus norvegicus, UniProt P23944); test: Antagonistic activity against (-)-noradrenaline-induced contraction of rat thoracic aorta (Alpha-1D adrenergic receptor); type: functional, tissue-based; settings: read-out: pA2 (converted); in short: as §2
T5 sequence (P23944 whole entry): T3 sequence (whole entry)

[9] = target: T2, Alpha-1A adrenergic receptor (Rattus norvegicus); test: Inhibition of (-)-noradrenaline-induced contraction of rat prostatic vas deferens (alpha1A receptor); type: functional; in short: as §1

Kb [7] | Compound | pKb [1] | Selectivity [2] | Selectivity [3] | pKb [4] | pKb [5] | Selectivity [6] | Kb [8] | pKb [9]
 | COc1cccc(OC)c1OCCNCC1CO[C@H](c2ccccc2)O1.O=C(O)C(=O)O (some centres undefined) | 5.7 | 8 | 6 | 6.61 | 6.44 | 0.7 |  | 
0.437 nM | COc1cccc(OC)c1OCCNCC1COc2ccccc2O1 (centres undefined) |  |  |  |  |  |  | 2.51 nM | 
 | COc1cccc(OC)c1OCCNCC1CO[C@@](C)(c2ccccc2)O1.O=C(O)C(=O)O (some centres undefined) | 5.93 | 0.6 | 7 |  | 6.69 | 11 |  | 5.74
 | COc1cccc(OC)c1OCCNCC1CO[C@H](C(c2ccccc2)c2ccccc2)O1.O=C(O)C(=O)O (some centres undefined) | 5.51 | 12 | 44 |  | 7.15 | 36 |  | 5.6
 | COc1ccccc1N1CCN(CCN2C(=O)CC3(CCCC3)CC2=O)CC1 | 7.48 |  |  |  | 8.4 |  |  | 
 | COc1cccc(OC)c1OCCNCC1CO[C@@H](C(c2ccccc2)c2ccccc2)O1.O=C(O)C(=O)O (some centres undefined) | 5.44 | 21 | 28 |  | 6.88 | 1 |  | 6.77
 | O=C(O)C(=O)O.c1ccc(OCCNCC2CO[C@H](c3ccccc3)O2)cc1 (some centres undefined) | 6.3 | 0.1 | 6 |  | 7.09 | 45 |  | 5.44
 | COc1cccc(OC)c1OCCNCC1CO[C@@H](c2cccc3ccccc23)O1.O=C(O)C(=O)O (some centres undefined) | 6.38 | 0.2 | 5 |  | 7.07 | 24 |  | 5.69
 | COc1cccc(OC)c1OCCNCC1COC(c2ccccc2)(c2ccccc2)O1.O=C(O)C(=O)O (centres undefined) | 5.89 | 0.7 | 11 |  |  | 16 | 117 nM | 5.73
 | O=C(O)C(=O)O.c1ccc(OCCNCC2COC3(CCCCC3)O2)cc1 (centres undefined) | 6.2 | 0.1 | 2 |  | 6.54 | 19 |  | 5.27
 | COc1cccc(OC)c1OCCNCC1COC(c2ccc3ccccc3c2)O1.O=C(O)C(=O)O (centres undefined) | 5.12 | 5 | 33 |  | 6.65 | 7 |  | 5.79
 | COc1cccc(OC)c1OCCNCC1CO[C@H](c2cccc3ccccc23)O1.O=C(O)C(=O)O (some centres undefined) | 6.38 | < 0.04 | 9 |  | 7.32 | > 209 |  | < 5
 | COc1cccc(OC)c1OCCNCC1CO[C@](C)(c2ccccc2)O1.O=C(O)C(=O)O (some centres undefined) | 5.56 | 2 | 21 |  |  | 12 | 129 nM | 5.8
 | COc1cccc(OC)c1OCCNCC1CO[C@@H](Cc2ccccc2)O1.O=C(O)C(=O)O (some centres undefined) | 5.45 | 23 | 5 |  | 6 | 0.2 |  | 6.82
 | COc1cccc(OC)c1OCCNCC1CO[C@H](Cc2ccccc2)O1.O=C(O)C(=O)O (some centres undefined) | 5.77 | 0.4 | 0.2 |  | 5.13 | 0.6 |  | 5.36
 | COc1cccc(OC)c1OCCNCC1CO[C@@H](c2ccccc2)O1.O=C(O)C(=O)O (some centres undefined) | 6.19 | 1 | 1 |  | 6.18 | 0.7 |  | 6.31
 | O=C(O)C(=O)O.c1ccc(OCCNCC2CO[C@@H](c3ccccc3)O2)cc1 (some centres undefined) | 6.4 | 0.4 | 4 |  | 6.94 | 9 |  | 6.01
